Measured values taken from ChEMBL document CHEMBL4028903 (J Med Chem, 2017).
Converted amounts (≈) assume the structure as drawn. The source made the active and inactive calls. The rule behind the calls is not given here.

Assays:
[1] = Drug uptake in Sprague-Dawley rat plasma at 0.01 mg/kg, po qd administered via gavage measured 7 hrs post last dose on day 14 by LC-MS/MS analysis; assay type: ADME, organism-based
[2] = Cmax in Sprague-Dawley rat at 3 mg/kg, po qd administered via gavage measured on day 1 by LC-MS/MS analysis; assay type: ADME, organism-based; design: dose 3 mg/kg, route oral; conditions: in vivo
[3] = tested on: Rattus norvegicus; experiment: In vivo agonist activity at FXR in Sprague-Dawley rat assessed as serum triglyceride level at 0.3 mg/kg, po administered once daily for 14 days measured 24 hrs post last dose; assay type: functional
[4] = tested on: Rattus norvegicus; experiment: In vivo agonist activity at FXR in po dosed Sprague-Dawley rat assessed as downregulation of CYP8B1 mRNA level in liver administered once daily for 14 days measured 7 hrs post last dose on day 14 by qPCR analysis; assay type: functional
[5] = Drug uptake in Sprague-Dawley rat liver at 0.003 mg/kg, po qd administered via gavage measured 1 hr post last dose on day 14 by LC-MS/MS analysis; assay type: ADME, organism-based; conditions: read-out: Drug uptake
How it was run: (§1)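 Drug concentration in liver was quantified from tissue homogenates, so these are total levels. Unbound liver concentration was not determined.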

[6] = AUC in rat at 10 mg/kg, po administered via gavage by LC-MS/MS analysis; assay type: ADME, organism-based; conditions: in vivo
How it was run: (§2)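 Rats were dosed IV as a solution in 75% PEG300:25% D5W, or orally as a suspension in 0.5% methylcellulose, 0.5% Tween80 and 99% water.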

[7] = Drug uptake in Sprague-Dawley rat plasma at 0.1 mg/kg, po qd administered via gavage measured 7 hrs post last dose on day 14 by LC-MS/MS analysis; assay type: ADME, organism-based
[8] = Cmax in Sprague-Dawley rat at 1 mg/kg, po qd administered via gavage measured on day 1 by LC-MS/MS analysis; assay type: ADME, organism-based; design: dose 1 mg/kg, route oral; conditions: in vivo
[9] = Drug uptake in Sprague-Dawley rat plasma at 0.03 mg/kg, po qd administered via gavage measured 7 hrs post last dose on day 14 by LC-MS/MS analysis; assay type: ADME, organism-based
[10] = tested on: Rattus norvegicus; experiment: Dose normalized AUC (0 to 24 hrs) in Sprague-Dawley rat at 0.01 mg/kg, po qd administered via gavage measured on day 1 by LC-MS/MS analysis; assay type: ADME, organism-based; conditions: in vivo
[11] = Drug uptake in Sprague-Dawley rat liver at 0.01 mg/kg, po qd administered via gavage measured 7 hrs post last dose on day 14 by LC-MS/MS analysis; assay type: ADME, organism-based; conditions: read-out: Drug uptake; how it was run: as §1
[12] = Drug uptake in Sprague-Dawley rat liver at 0.03 mg/kg, po qd administered via gavage measured 7 hrs post last dose on day 14 by LC-MS/MS analysis; assay type: ADME, organism-based; conditions: read-out: Drug uptake; how it was run: as §1
[13] = tested on: Rattus norvegicus; experiment: In vivo agonist activity at FXR in Sprague-Dawley rat assessed as induction of FGF15 mRNA level in ileum at 0.01 mg/kg, po qd for 14 days measured 7 hrs post last dose on day 14 by qPCR analysis; assay type: functional, organism-based
[14] = Volume of distribution at steady state in rat at 3 mg/kg, iv by LC-MS/MS analysis; assay type: ADME, organism-based; conditions: in vivo, read-out: Vdss; how it was run: as §2
[15] = Clearance in rat at 3 mg/kg, iv by LC-MS/MS analysis; assay type: ADME, organism-based; conditions: in vivo; how it was run: as §2
[16] = tested on: Rattus norvegicus; experiment: In vivo agonist activity at FXR in po dosed Sprague-Dawley rat assessed as induction of BSEP mRNA level in liver administered as single dose measured 7 hrs post dose by qPCR analysis
[17] = Cmax in Sprague-Dawley rat at 0.1 mg/kg, po qd administered via gavage measured on day 1 by LC-MS/MS analysis; assay type: ADME, organism-based; design: dose 0.1 mg/kg, route oral; conditions: in vivo
[18] = AUC (0 to 24 hrs) in Sprague-Dawley rat at 3 mg/kg, po qd administered via gavage measured on day 11 by LC-MS/MS analysis; assay type: ADME, organism-based; design: dose 3 mg/kg, time < 24 hr, route oral; conditions: in vivo
[19] = Solubility of the compound in fasted state simulated intestinal fluid at pH 6.8; assay type: physicochemical
[20] = Half life in mouse at 5 mg/kg, iv by LC-MS/MS analysis; assay type: ADME, organism-based; conditions: in vivo
How it was run: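 Single IV dose given as a solution. Mouse and rat received it in 75% PEG300:25% D5W. Dog received it in 20% PEG300, 5% solutol and 75% carbonate buffer pH = 8. Plasma was sampled for PK parameters.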

[21] = Oral bioavailability in dog at 2 mg/kg administered via gavage by LC-MS/MS analysis; assay type: ADME, organism-based, Canis lupus familiaris; conditions: in vivo
How it was run: (§3)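 IV dosing used a solution in 75% PEG300:25% D5W for mouse and rat, and a solution in 20% PEG300, 5% solutol, 75% carbonate buffer pH 8 for dog. PO dosing used a suspension in 0.5% methylcellulose, 0.5% Tween80, 99% water for all three species.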

[22] = Protein binding in mouse plasma at 5 mg/kg, iv or 10 mg/kg, po administered via gavage by LC-MS/MS analysis; assay type: ADME, organism-based; conditions: read-out: PPB
[23] = Volume of distribution at steady state in mouse at 5 mg/kg, iv or 10 mg/kg, po administered via gavage by LC-MS/MS analysis; assay type: ADME, organism-based; conditions: in vivo, read-out: Vdss; how it was run: as §3
[24] = tested on: Rattus norvegicus; experiment: Dose normalized AUC (0 to 24 hrs) in Sprague-Dawley rat at 0.03 mg/kg, po qd administered via gavage measured on day 1 by LC-MS/MS analysis; assay type: ADME, organism-based; conditions: in vivo
[25] = Protein binding in dog plasma at 0.5 mg/kg, iv or 2 mg/kg, po administered via gavage by LC-MS/MS analysis; assay type: ADME, organism-based, Canis lupus familiaris; conditions: read-out: PPB
[26] = Cmax in Sprague-Dawley rat at 0.01 mg/kg, po qd administered via gavage measured on day 11 by LC-MS/MS analysis; assay type: ADME, organism-based; design: dose 0.01 mg/kg, route oral; conditions: in vivo
[27] = Drug uptake in Sprague-Dawley rat liver at 0.1 mg/kg, po qd administered via gavage measured 7 hrs post last dose on day 14 by LC-MS/MS analysis; assay type: ADME, organism-based; conditions: read-out: Drug uptake; how it was run: as §1
[28] = tested on: Rattus norvegicus; experiment: Dose normalized AUC (0 to 24 hrs) in Sprague-Dawley rat at 1 mg/kg, po qd administered via gavage measured on day 1 by LC-MS/MS analysis; assay type: ADME, organism-based; conditions: in vivo
[29] = Drug uptake in Sprague-Dawley rat liver at 1 mg/kg, po qd administered via gavage measured 1 hr post last dose on day 14 by LC-MS/MS analysis; assay type: ADME, organism-based; conditions: read-out: Drug uptake; how it was run: as §1
[30] = Cmax in dog at 2 mg/kg, po administered via gavage by LC-MS/MS analysis; assay type: ADME, organism-based, Canis lupus familiaris; design: dose 2 mg/kg, route oral; conditions: in vivo
How it was run: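 Single oral dose given as a suspension in 0.5% methylcellulose, 0.5% Tween80 and 99% water. Doses were 10 mg/kg in mouse, 1 mg/kg in rat and 2 mg/kg in dog.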

[31] = tested on: Rattus norvegicus; experiment: Dose normalized AUC (0 to 24 hrs) in Sprague-Dawley rat at 3 mg/kg, po qd administered via gavage measured on day 1 by LC-MS/MS analysis; assay type: ADME, organism-based; conditions: in vivo
[32] = Cmax in Sprague-Dawley rat at 0.3 mg/kg, po qd administered via gavage measured on day 11 by LC-MS/MS analysis; assay type: ADME, organism-based; design: dose 0.3 mg/kg, route oral; conditions: in vivo
[33] = Cmax in Sprague-Dawley rat at 3 mg/kg, po qd administered via gavage measured on day 11 by LC-MS/MS analysis; assay type: ADME, organism-based; design: dose 3 mg/kg, route oral; conditions: in vivo
[34] = tested on: Rattus norvegicus; experiment: Dose normalized AUC (0 to 24 hrs) in Sprague-Dawley rat at 0.003 mg/kg, po qd administered via gavage measured on day 11 by LC-MS/MS analysis; assay type: ADME, organism-based; conditions: in vivo

Compound: O=C(O)c1cc(F)c2nc(N3C4CCC3CC(OCc3c(-c5ccccc5OC(F)(F)F)noc3C3CC3)C4)sc2c1 (centres undefined)
- concentration at 7 h [1]: 0.31 nM
- Cmax [2]: 172 nM
- Activity [3]: 79%
- ED50 [4]: 0.01 mg/kg
- concentration at 1 h [5]: 2.92 nM
- AUC [6]: 6.04 µM·h
- concentration at 7 h [7]: 4.89 nM
- Cmax [8]: 39.3 nM
- concentration at 7 h [9]: 1.16 nM
- AUC/dose [10]: 443 nM·h
- concentration at 7 h [11]: 5.18 nM
- concentration at 7 h [12]: 9.74 nM
- Activity [13]: Active
- Vd [14]: 0.72 L/kg
- clearance [15]: 9 to 9.3 mL/min/kg
- Activity [16]: Dose-dependent effect
- Cmax [17]: 4.6 nM
- AUC at 24 h [18]: 1.69 µM·h
- solubility [19]: 600 µM (≈ 362 µg/mL)
- half-life [20]: 2.6 h
- bioavailability [21]: 10%
- fraction unbound [22]: 0.001
- Vd [23]: 0.7 L/kg
- AUC/dose [24]: 503 nM·h
- fraction unbound [25]: 0.001
- Cmax [26]: 0.79 nM
- concentration at 7 h [27]: 45 nM
- AUC/dose [28]: 461 nM·h
- concentration at 1 h [29]: 159 nM
- Cmax [30]: 332 nM
- AUC/dose [31]: 448 nM·h
- Cmax [32]: 14.8 nM
- Cmax [33]: 127 nM
- AUC/dose [34]: 756 nM·h
